Assay results taken from ChEMBL document CHEMBL1126073, “Synthesis of carbon-11 labeled iodinated cocaine derivatives and their distribution in baboon brain measured using positron emission tomography” (J Med Chem, 1992).

What was measured:
[1] = (§1) Baboon plasma free fraction.; format: ADME, cell-free; conditions: cercopithecidae, read-out: Free fraction
Procedure, shortened: (§2)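 Free fraction by ultrafiltration: 11C-labelled compound added to 0.18 mL baboon plasma plus 0.02 mL 100 mM sodium phosphate pH 7.4 with 1 μg physostigmine (esterase block). Incubated 15 min at room temperature, vortexed every 5 min, centrifugal filter spun 5 min. Value = 11C concentration in ultrafiltrate / concentration in incubation mixture.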

[2] = Percentage of tracer or metabolite (CO2) in baboon plasma at 10 min after injection of the compound; format: ADME, cell-free; conditions: cercopithecidae
Procedure, shortened: (§3)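 Arterial baboon plasma taken 1, 5, 10 and 30 min after injection of 11C tracer. 0.2 mL plasma in 1 mL acetonitrile, sonicated, centrifuged. Supernatant run on silica HPLC with acetonitrile/0.004 M (NH4)2HPO4 70/30 plus unlabelled carrier. Unchanged tracer, EME and void-volume acidic 11C measured as fractions of total. [11C]CO2 measured separately by volatilization assay. Mean of two experiments.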

[3] = Percentage of tracer or metabolite (CO2) in baboon plasma at 30 min after injection of the compound; format: ADME, cell-free; conditions: cercopithecidae, 0.5 h; procedure, shortened: as §3
[4] = Percentage of tracer or metabolite (CO2) in baboon plasma at 5 min after injection of the compound; format: ADME, cell-free; conditions: cercopithecidae; procedure, shortened: as §3
[5] = Percentage of tracer or metabolite(EME) in baboon plasma at 10 min after injection of the compound; format: ADME, cell-free; conditions: cercopithecidae; procedure, shortened: as §3
[6] = Percentage of tracer or metabolite(EME) in baboon plasma at 1 min after injection of the compound; format: ADME, cell-free; conditions: cercopithecidae; procedure, shortened: as §3
[7] = Percentage of tracer or metabolite(EME) in baboon plasma at 30 min after injection of the compound; format: ADME, cell-free; conditions: cercopithecidae, 0.5 h; procedure, shortened: as §3
[8] = Percentage of tracer or metabolite(EME) in baboon plasma at 5 min after injection of the compound; format: ADME, cell-free; conditions: cercopithecidae; procedure, shortened: as §3
[9] = Percentage of tracer or metabolite (acid metabolites) in baboon plasma at 10 min after injection of the compound; format: ADME, cell-free; conditions: cercopithecidae; procedure, shortened: as §3
[10] = Percentage of tracer or metabolite (acid metabolites) in baboon plasma at 1 min after injection of the compound; format: ADME, cell-free; conditions: cercopithecidae; procedure, shortened: as §3
[11] = Percentage of tracer or metabolite (acid metabolites) in baboon plasma at 30 min after injection of the compound; format: ADME, cell-free; conditions: cercopithecidae, 0.5 h; procedure, shortened: as §3
[12] = Percentage of tracer or metabolite (acid metabolites) in baboon plasma at 5 min after injection of the compound; format: ADME, cell-free; conditions: cercopithecidae; procedure, shortened: as §3
[13] = Percentage of tracer or metabolite (unchanged) in baboon plasma at 10 min after injection of the compound; format: ADME, cell-free; conditions: cercopithecidae; procedure, shortened: as §3
[14] = Percentage of tracer or metabolite (unchanged) in baboon plasma at 1 min after injection of the compound; format: ADME, cell-free; conditions: cercopithecidae; procedure, shortened: as §3
[15] = Percentage of tracer or metabolite (unchanged) in baboon plasma at 30 min after injection of the compound; format: ADME, cell-free; conditions: cercopithecidae, 0.5 h; procedure, shortened: as §3
[16] = Percentage of tracer or metabolite (unchanged) in baboon plasma at 5 min after injection of the compound; format: ADME, cell-free; conditions: cercopithecidae; procedure, shortened: as §3
[17] = Clearance from plasma(with matabolite-corrected plasma radioactivity-time integral) at 30 min after administration.; format: ADME, cell-free; conditions: cercopithecidae, 0.5 h
Procedure, shortened: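 Anaesthetised baboons given 4.7–8.4 mCi 11C tracer. Automated arterial sampling for the first 2 min, then manual sampling. Plasma total radioactivity corrected for metabolites using two-component exponential fits to the metabolite fractions. Time-radioactivity integral to 30 min by cubic spline integration.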

Monkey [18] = test: Peak striatal uptake in baboon expressed as percentage of injected dose per mL of tissue.; format: functional, Cercopithecidae, Striatum
Procedure, shortened: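 Adult female baboons (n = 7, 14.2–18.5 kg), ketamine 10 mg/kg i.m. induction, then oxygen/nitrous oxide/isoflurane anaesthesia. 4.7–8.4 mCi of N-11C-methyl tracer injected intravenously per PET scan. Regional time-activity curves; peak striatal radioactivity expressed as percent of injected dose per mL of tissue.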

[19] = Percentage of tracer or metabolite (CO2) in baboon plasma at 1 min after injection of the compound; format: ADME; conditions: cercopithecidae; procedure, shortened: as §3
[20] = Percentage unmetabolized in baboon plasma at 30 min after administration.; format: functional, Cercopithecidae; procedure, shortened: as §3
[21] = target: Sodium-dependent dopamine transporter (Rattus norvegicus, UniProt P23977); test: Concentration inhibiting [3H]cocaine binding site to rat striatal membranes.
Procedure, shortened: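 Rat striatal membranes prepared in ice-cold 320 mM sucrose with 10 mM NaH2PO4, pH 7.45 (1000g 3 min, then 30000g 30 min pellet). About 0.25 mg protein incubated at room temperature for 20 min with 2 nM [3H]cocaine, inhibitors 6 nM to 20 μM. Filtration through polyethylenimine-soaked glass-fibre filters, ice-cold wash, liquid scintillation counting.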

Monkey [22] = test: as §1; format: functional, organism-based; conditions: Cercopithecidae; procedure, shortened: as §2

Chain of Sodium-dependent dopamine transporter (P23977 whole entry): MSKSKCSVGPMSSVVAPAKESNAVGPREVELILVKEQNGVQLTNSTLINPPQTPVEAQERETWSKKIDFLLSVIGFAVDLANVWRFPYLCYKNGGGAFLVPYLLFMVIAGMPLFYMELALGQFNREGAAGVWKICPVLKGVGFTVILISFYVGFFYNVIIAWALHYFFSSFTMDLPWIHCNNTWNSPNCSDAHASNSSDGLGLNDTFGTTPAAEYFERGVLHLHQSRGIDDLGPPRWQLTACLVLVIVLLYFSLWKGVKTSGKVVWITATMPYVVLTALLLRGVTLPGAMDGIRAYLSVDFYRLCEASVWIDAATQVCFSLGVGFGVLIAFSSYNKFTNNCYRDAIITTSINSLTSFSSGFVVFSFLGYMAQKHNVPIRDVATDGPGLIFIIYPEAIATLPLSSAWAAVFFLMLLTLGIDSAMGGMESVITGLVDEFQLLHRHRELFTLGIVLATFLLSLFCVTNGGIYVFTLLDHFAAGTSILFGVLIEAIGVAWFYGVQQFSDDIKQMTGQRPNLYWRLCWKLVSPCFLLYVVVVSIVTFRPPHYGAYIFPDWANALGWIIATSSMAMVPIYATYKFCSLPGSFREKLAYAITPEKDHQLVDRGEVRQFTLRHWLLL

| SMILES | fraction unbound [1] | Tracer [2] | Tracer [3] | Tracer [4] | Tracer [5] | Tracer [6] | Tracer [7] | Tracer [8] | Tracer [9] | Tracer [10] | Tracer [11] | Tracer [12] | Tracer [13] | Tracer [14] | Tracer [15] | Tracer [16] | Plasma integral [17] | Peak striatal uptake (Monkey [18]) | Tracer [19] | Unmetabolized [20] | other results |
| --- | --- | --- | --- | --- | --- | --- | --- | --- | --- | --- | --- | --- | --- | --- | --- | --- | --- | --- | --- | --- | --- |
| COC(=O)C1C2CCC(C[C@@H]1OC(=O)c1ccc(I)cc1)N2C (stereo partly specified) | 0.06 | 21% | 32% | 7% | 2% | 1.5% | 2.6% | 2.5% | 45% | 0.5% | 71% | 17% | 48% | 90% | 22% | 60% | 1.8 uCi min ml-1 | 0.04 | 1% | 22% | – |
| COC(=O)C1C2CCC(C[C@@H]1OC(=O)c1cccc(I)c1)N2C (stereo partly specified) | 0.016 | 33% | 43% | 17% | 1% | 0.7% | 4% | 3% | 35% | 0.4% | 51% | 18% | 60% | 95% | 36% | 77% | 2.8 uCi min ml-1 | 0.03 | 3% | 36% | – |
| COC(=O)[C@H]1[C@@H](OC(=O)c2ccccc2)C[C@@H]2CC[C@H]1N2C [COCAINE] | 0.1 | 37% | 44% | 30% | 11% | 12% | 12% | 13% | 38% | 0.4% | 60% | 22% | 31% | 70% | 17% | 44% | 2.1 uCi min ml-1 | 0.06 | 6% | 17% | – |
| COC(=O)C1C2CCC(C[C@@H]1OC(=O)c1ccccc1I)N2C (stereo partly specified) | – | 21% | 29% | 15% | 0.2% | 0.3% | 0.2% | 0.2% | 52% | 0.02% | 69% | 15% | 48% | 97% | 33% | 79% | 6.1 uCi min ml-1 | 0.01 | -7% | 33% | IC50 [21]: 0.35 µM; Fu (Monkey [22]): 0.003% |
